# Published values pooled from the literature.
# Compare with care: the assays were run in different laboratories.
# FLT3: Receptor-type tyrosine-protein kinase FLT3 (FLT3, Homo sapiens, UniProt P36888)
# FLT3 N841I: Receptor-type tyrosine-protein kinase FLT3 (FLT3, Homo sapiens, UniProt P36888, N841I)
Structure (SMILES),target,test,setting,measurement,value
Cn1cc(-c2cc(F)cc(N3CCn4c(cc5c4CCCC5)C3=O)c2CO)cc(Nc2ccc(N3CCN(C4COC4)CC3)cn2)c1=O,FLT3,"enzyme activity, inhibitor",0.1 µM,inhibition,12%
O=c1[nH]c2ccccc2n1C1CCN(Cc2ccc(-c3[nH]c4cc5ncnc5cc4nc3-c3ccccc3)cc2)CC1,FLT3,cell-free assay,0.5 µM,remaining signal,94.6%
COc1ncccc1-c1cnn2ccc(N3CCN(C(=O)OC(C)C)CC3)nc12,FLT3,"binding, competition with immobilised ligand",1 µM,remaining binding,100%
CC(C)(C)c1cc(C=C(C#N)C#N)cc(Br)c1O,FLT3,"enzyme activity, inhibitor",0.5 µM,remaining activity,102%
N#CC1(c2ccccn2)CCN(Cc2cc(C(=O)O)c(=O)n3ccccc23)CC1,"Receptor-type tyrosine-protein kinase FLT3 (FLT3, Homo sapiens, UniProt P36888, F691L/ITD)","cell-free assay, competition with immobilised ligand",1 µM,remaining binding,100%
Nc1ncc(-c2nc(N3CCOCC3)nc(N3CCOCC3)n2)c(C(F)F)n1,FLT3 N841I,"binding, competition with immobilised ligand",10 µM,remaining binding,46%
Cc1nn(C)cc1-c1nc2c(N3CCN(Cc4ccc(Cl)cc4)CC3)c(Cl)cnc2[nH]1,FLT3 N841I,"binding, competition with immobilised ligand",1 µM,remaining binding,0%
C#Cc1n[nH]c2c(-c3cn([C@@H](C)c4ccccc4)c(=O)[nH]c3=O)cc(F)cc12,FLT3,"enzyme activity, inhibitor",0.1 µM,inhibition,4.9%
Cn1cncc1[C@@](O)(COc1ccc(C#N)cc1-c1ccc(OC(F)(F)F)cc1)c1ccc(C#N)cc1,"Receptor-type tyrosine-protein kinase FLT3 (FLT3, Homo sapiens, UniProt P36888, ITD)","cell-free assay, competition with immobilised ligand",1 µM,remaining binding,89%
Cn1cc(-c2cccc(N3CCc4c(sc5c4CC(C)(C)C5)C3=O)c2CO)cc(Nc2ccncn2)c1=O,FLT3,"enzyme activity, inhibitor",1 µM,inhibition,-6%
C#Cc1n[nH]c2c(-c3cn(C(C)c4ccccn4)c(=O)[nH]c3=O)cc(F)cc12 (centres unmarked),FLT3,"enzyme activity, inhibitor",1 µM,inhibition,8%
